Source: ChEMBL document CHEMBL1134769, “Potent and selective nonpeptide inhibitors of caspases 3 and 7” (J Med Chem, 2001)
Where “and” joins values, the source holds several entries; their conditions need not be identical. Equal entries are not always repeated. Calls of active or inactive are those of the source. The calls are words filed in the database; no cut-off is given here.

Legend:
Jurkat (Homo sapiens) [1] = assay: In vitro inhibition of Jurkat cell apoptosis at 50 uM of compound
C20/A4 [2] = assay: In vitro inhibition of Chondrocyte cell line C20/A4 apoptosis at 25 uM of compound; Not active; type: functional, cell-based; settings: Homo sapiens
Method in brief: (§1)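 Immortalized human chondrocyte line C20/A4 seeded at 20 000 cells/well overnight, then exposed 24 h to 4 μg/mL camptothecin with or without compound. Floating and adherent cells combined and lysed 30 min at 4 °C, then clarified at 14000g. Mono- and oligonucleosome DNA fragments measured by cell death ELISA; result expressed as % inhibition of apoptosis.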

Caspase-3 [3] = biological target: T1, Caspase-3 (Homo sapiens, UniProt P42574); assay: Inhibition of recombinant human caspase-3
T1 sequence (P42574 whole entry): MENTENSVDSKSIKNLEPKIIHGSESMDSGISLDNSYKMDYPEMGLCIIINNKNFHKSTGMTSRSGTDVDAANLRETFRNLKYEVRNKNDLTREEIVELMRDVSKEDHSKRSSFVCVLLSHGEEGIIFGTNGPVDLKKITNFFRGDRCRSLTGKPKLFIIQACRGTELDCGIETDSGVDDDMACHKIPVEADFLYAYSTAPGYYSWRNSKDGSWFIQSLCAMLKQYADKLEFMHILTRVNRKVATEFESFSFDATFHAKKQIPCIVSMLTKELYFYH

Jurkat (Homo sapiens) [4] = assay: In vitro inhibition of Jurkat cell apoptosis at 10 uM of compound
C20/A4 [5] = assay: In vitro inhibition of Chondrocyte cell line C20/A4 apoptosis at 10 uM of compound; Not active; type: functional, cell-based; settings: Homo sapiens
Method in brief: as §1

C20/A4 [6] = assay: In vitro inhibition of Chondrocyte cell line C20/A4 apoptosis at 25 uM of compound; type: functional, Homo sapiens
Method in brief: as §1

Caspase-3 [7] = biological target: T1, Caspase-3; assay: In vitro inhibition of Caspase-3 in presence of camptothecin induced chondrocyte cell cytosol.
Method in brief: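 IC50 measured in cytosol from camptothecin-treated (apoptotic) chondrocytes at 90% of assay volume. Two conditions: the endogenous caspase 3-like activity alone, or with added recombinant human caspase 3 (~10 units/assay). Buffer was 25 mM K+HEPES pH 7.5, 0.1% CHAPS, 50 mM KCl and 5 mM β-mercaptoethanol, with 10 μM Ac-DEVD-AMC. AMC fluorescence was read at 30 °C (ex 360/em 460 nm) with 5% final DMSO.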

C20/A4 [8] = assay: In vitro inhibition of Chondrocyte cell line C20/A4 apoptosis at 10 uM of compound; type: functional, Homo sapiens
Method in brief: as §1

Caspase-3 [9] = biological target: T1, Caspase-3; assay: In vitro inhibition of Caspase-3 in presence of naive chondrocyte cell cytosol
Method in brief: (§2)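 IC50 against recombinant full-length human caspase 3 (~10 units/assay; 1 unit = 1 pmol AMC/min), with cytosol from uninduced (nonapoptotic) chondrocytes making up 90% of assay volume. Assay buffer was 25 mM K+HEPES pH 7.5, 0.1% CHAPS, 50 mM KCl and 5 mM β-mercaptoethanol, with 10 μM Ac-DEVD-AMC. AMC was read at 30 °C (ex 360/em 460 nm) with 5% final DMSO.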

Caspase-3 [10] = biological target: T1, Caspase-3; assay: In vitro inhibition of Caspase-3 in presence of uninduced chondrocyte cell cytosol
Method in brief: as §2

SMILES | Inhibition (Jurkat (Homo sapiens) [1]) | NA (C20/A4 [2]) | IC50 (Caspase-3 [3]) | Inhibition (Jurkat (Homo sapiens) [4]) | NA (C20/A4 [5]) | Inhibition (C20/A4 [6]) | IC50 (Caspase-3 [7]) | Inhibition (C20/A4 [8]) | IC50 (Caspase-3 [9]) | IC50 (Caspase-3 [10])
COC[C@H]1CCCN1S(=O)(=O)c1ccc2c(c1)C(=O)C(=O)N2 | 22% | inactive | 18 µM | 15% | inactive |  |  |  |  | 
O=C1Nc2ccc(S(=O)(=O)N3CCCC3C(=O)Nc3ccccc3)cc2C1=O (centres undefined) |  |  | 0.14 µM |  |  |  |  |  |  | 
CN1C(=O)C(=O)c2cc(S(=O)(=O)N3CCC[C@H]3COc3ccccc3)ccc21 | 92% |  | 30 µM and 47 µM | 41% |  | 85% | 0.84 µM | 48% | 7.5 µM | 7.5 µM
C=CCN1C(=O)C(=O)c2cc(S(=O)(=O)N3CCC[C@H]3COc3ccccc3)ccc21 | 89% |  |  | 60% |  | 95% |  | 71% |  | 
CN1C(=O)C(=O)c2cc(C(=O)O)ccc21 |  |  | > 50 µM |  |  |  |  |  |  | 
